The source made the active and inactive calls. The rule behind the calls is not given here.
Columns and labels:
Hepacivirus hominis [1] = experiment: Inhibition of HCV NS5B polymerase assessed as chain termination of RNA synthesis
[2] = target: RNA-directed RNA polymerase (Hepacivirus hominis, UniProt O39930, S282T); experiment: Inhibition of HCV NS5B polymerase S282T mutant assessed as blocking of full length RNA product formation by single-nucleotide incorporation assay
Outline: (§1)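 Run 30 min with 3 μM each NTP, competing nucleotide 300 nM. Full-length product was resolved on urea gels and quantified by phosphorimager. IC50 came from a four-parameter logistic fit, three independent experiments. The ratio is S282T IC50 over wild-type IC50.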

Hepacivirus hominis [3] = experiment: Ratio of IC50 for HCV NS5B polymerase S282T mutant to IC50 for HCV NS5B polymerase by single-nucleotide incorporation assay; outline: as §1
[4] = Inhibition of HCV NS5B polymerase assessed as blocking of full length RNA product formation by single-nucleotide incorporation assay; set-up: species or system Hepacivirus hominis; outline: as §1

RNA-directed RNA polymerase, sequence (O39930 entry or part of it S282T): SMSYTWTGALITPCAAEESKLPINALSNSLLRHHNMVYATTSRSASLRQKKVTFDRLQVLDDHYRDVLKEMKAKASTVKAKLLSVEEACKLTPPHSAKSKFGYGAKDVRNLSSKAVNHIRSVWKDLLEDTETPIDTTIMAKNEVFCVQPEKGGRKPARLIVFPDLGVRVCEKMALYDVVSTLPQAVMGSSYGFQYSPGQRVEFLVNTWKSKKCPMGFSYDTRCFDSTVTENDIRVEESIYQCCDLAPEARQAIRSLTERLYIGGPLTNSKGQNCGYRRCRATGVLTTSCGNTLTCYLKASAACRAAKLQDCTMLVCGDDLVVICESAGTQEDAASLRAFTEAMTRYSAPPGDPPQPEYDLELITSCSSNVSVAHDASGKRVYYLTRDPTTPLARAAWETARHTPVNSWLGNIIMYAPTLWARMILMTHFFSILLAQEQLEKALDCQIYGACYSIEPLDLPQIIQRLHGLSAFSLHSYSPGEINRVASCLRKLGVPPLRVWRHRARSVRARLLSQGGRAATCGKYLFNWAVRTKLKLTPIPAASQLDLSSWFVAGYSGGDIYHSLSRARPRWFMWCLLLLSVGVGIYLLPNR

SMILES	Activity (Hepacivirus hominis [1])	IC50 [2] [µM]	Ratio IC50 (Hepacivirus hominis [3])	IC50 [4] [µM]
O=c1ccn([C@@H]2O[C@H](COP(=O)(O)OP(=O)(O)OP(=O)(O)O)C[C@H]2O)c(=O)[nH]1	Active	–	–	–
C[C@@]1(O)[C@H](O)[C@@H](COP(=O)(O)OP(=O)(O)OP(=O)(O)O)O[C@H]1n1cnc2c(N)ncnc21	–	> 100	> 24	4.2
C[C@@]1(O)[C@H](O)[C@@H](COP(=O)(O)OP(=O)(O)OP(=O)(O)O)O[C@H]1n1ccc(N)nc1=O [2'-C-METHYLCYTIDINE TRIPHOSPHATE]	–	60	9.5	6.3
Nc1ccn([C@@H]2O[C@H](COP(=O)(O)OP(=O)(O)OP(=O)(O)O)C[C@H]2O)c(=O)n1	Active	0.77	1.7	0.46
Nc1ncnc2c1ncn2[C@@H]1O[C@H](COP(=O)(O)OP(=O)(O)OP(=O)(O)O)C[C@H]1O	Active	8.8	2	4.4
Nc1nc2c(ncn2[C@@H]2O[C@H](COP(=O)(O)OP(=O)(O)OP(=O)(O)O)C[C@H]2O)c(=O)[nH]1	Active	–	–	–

— ChEMBL document CHEMBL1155141, “Pyrophosphorolytic excision of nonobligate chain terminators by hepatitis C virus NS5B polymerase” (Antimicrob Agents Chemother, 2007)
